# In ChEMBL document CHEMBL5724801, “EUbOPEN Chemogenomics Library - Multiplex” (2024):
# Several values for one entry are separate records, joined by “and”; a condition that tells them apart may be missing. Equal entries are not always repeated.
# Test system: HEK-293T
# Experiment: Multiplex assay against HEK293T
# Assay type: toxicity, cell-based
# Details: human, 12 h, 1 µM, compound concentration 1 uM
# Outline: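 Phenotypes for tubulin, mitochondrial mass and membrane permeability are expressed as per cents of healthy-nucleus cells. Cells were stained live at seeding with Hoechst33342, BioTracker Green Microtubule Cytoskeleton Dye, MitoTracker Red and Annexin V Alexa Fluor 680, then imaged after compound addition on a CQ1 microscope at 37°C and 5% CO2. Machine-learning gating in CellPathfinder separated Hoechst high-intensity objects from normal cells, divided normal cells by nuclear state (healthy, pyknosed, fragmented) and divided pyknosed cells into mitotic or apoptotic.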
Structure (SMILES),Population Apoptotic (%),Population Fragmented Nuclei (%),Population Healthy Nuclei (%),Population Hoechst High Intensity Objects (%),Population Membrane Permeable-Phenotype (%),Population Mitochondria Different-Phenotype (%),Population Mitotic Cells (%),Population Normal (%),Population Pyknosed Nuclei (%),Population Tubulin-Different-Phenotype (%)
O=C(O)CCC/C=C\CC1C(O)CC(O)C1/C=C/C(O)COc1cccc(Cl)c1 (centres undefined) [CLOPROSTENOL],31% and 40%,7% and 6%,81% and 80%,9% and 7%,0%,44% and 56%,68% and 59%,90% and 92%,10% and 13%,35% and 23%
Cc1cc(C(C#N)c2ccc(Cl)cc2)c(Cl)cc1NC(=O)c1cc(I)cc(I)c1O (centres undefined) [CLOSANTEL],6.57% and 5.41%,3.34% and 0.56%,–,0%,1.66% and 0%,–,93.43% and 94.59%,100%,41.64% and 82.22%,–

# Same assay, conditions: human, 12 h, 1 µM, compound concentration 1 uM
row,Structure (SMILES),Total Cell Count
1,O=C(O)CCC/C=C\CC1C(O)CC(O)C1/C=C/C(O)COc1cccc(Cl)c1 (centres undefined) [CLOPROSTENOL],458 and 341
2,Cc1cc(C(C#N)c2ccc(Cl)cc2)c(Cl)cc1NC(=O)c1cc(I)cc(I)c1O (centres undefined) [CLOSANTEL],329 and 180

# Same assay, conditions: human, 12 h, 10 µM, compound concentration 10 uM
Structure (SMILES),Population Apoptotic (%),Population Fragmented Nuclei (%),Population Healthy Nuclei (%),Population Hoechst High Intensity Objects (%),Population Membrane Permeable-Phenotype (%),Population Mitochondria Different-Phenotype (%),Population Mitotic Cells (%),Population Normal (%),Population Pyknosed Nuclei (%),Population Tubulin-Different-Phenotype (%)
O=C(O)CCC/C=C\CC1C(O)CC(O)C1/C=C/C(O)COc1cccc(Cl)c1 (centres undefined) [CLOPROSTENOL],45% and 51%,7% and 8%,77%,6% and 13%,0%,63% and 68%,54% and 48%,93% and 86%,14%,41% and 37%
Cc1cc(C(C#N)c2ccc(Cl)cc2)c(Cl)cc1NC(=O)c1cc(I)cc(I)c1O (centres undefined) [CLOSANTEL],9.49% and 11.94%,1.44% and 2.52%,–,0.29% and 0%,0%,–,90.51% and 88.06%,99.71% and 100%,39.37% and 84.28%,–

# Same assay, conditions: human, 12 h, 10 µM, compound concentration 10 uM
row,Structure (SMILES),Total Cell Count
1,O=C(O)CCC/C=C\CC1C(O)CC(O)C1/C=C/C(O)COc1cccc(Cl)c1 (centres undefined) [CLOPROSTENOL],395 and 357
2,Cc1cc(C(C#N)c2ccc(Cl)cc2)c(Cl)cc1NC(=O)c1cc(I)cc(I)c1O (centres undefined) [CLOSANTEL],349 and 159

# Same assay, conditions: human, 24 h, 1 µM, compound concentration 1 uM
Structure (SMILES),Population Apoptotic (%),Population Fragmented Nuclei (%),Population Healthy Nuclei (%),Population Hoechst High Intensity Objects (%),Population Membrane Permeable-Phenotype (%),Population Mitochondria Different-Phenotype (%),Population Mitotic Cells (%),Population Normal (%),Population Pyknosed Nuclei (%),Population Tubulin-Different-Phenotype (%)
O=C(O)CCC/C=C\CC1C(O)CC(O)C1/C=C/C(O)COc1cccc(Cl)c1 (centres undefined) [CLOPROSTENOL],22% and 34%,11% and 7%,76% and 83%,7% and 5%,1% and 0%,25% and 37%,77% and 65%,92% and 94%,11% and 9%,28% and 16%
Cc1cc(C(C#N)c2ccc(Cl)cc2)c(Cl)cc1NC(=O)c1cc(I)cc(I)c1O (centres undefined) [CLOSANTEL],9.09% and 12.78%,2.28% and 0.53%,72.62% and 29.1%,0.19% and 0%,1.05% and 0%,12.3% and 16.36%,90.91% and 87.22%,99.81% and 100%,25.1% and 70.37%,11.78% and 10.91%

# Same assay, conditions: human, 24 h, 1 µM, compound concentration 1 uM
row,Structure (SMILES),Total Cell Count
1,O=C(O)CCC/C=C\CC1C(O)CC(O)C1/C=C/C(O)COc1cccc(Cl)c1 (centres undefined) [CLOPROSTENOL],612 and 477
2,Cc1cc(C(C#N)c2ccc(Cl)cc2)c(Cl)cc1NC(=O)c1cc(I)cc(I)c1O (centres undefined) [CLOSANTEL],527 and 189

# Same assay, conditions: human, 24 h, 10 µM, compound concentration 10 uM
Structure (SMILES),Population Apoptotic (%),Population Fragmented Nuclei (%),Population Healthy Nuclei (%),Population Hoechst High Intensity Objects (%),Population Membrane Permeable-Phenotype (%),Population Mitochondria Different-Phenotype (%),Population Mitotic Cells (%),Population Normal (%),Population Pyknosed Nuclei (%),Population Tubulin-Different-Phenotype (%)
O=C(O)CCC/C=C\CC1C(O)CC(O)C1/C=C/C(O)COc1cccc(Cl)c1 (centres undefined) [CLOPROSTENOL],46%,10% and 12%,78%,7% and 11%,0%,46% and 55%,54% and 53%,92% and 88%,10% and 9%,35% and 31%
Cc1cc(C(C#N)c2ccc(Cl)cc2)c(Cl)cc1NC(=O)c1cc(I)cc(I)c1O (centres undefined) [CLOSANTEL],21.1% and 18.35%,2.28% and 2.25%,75.1% and 36.52%,0.21% and 2.73%,0.83% and 1.54%,12.15% and 7.69%,78.9% and 81.65%,99.79% and 97.27%,22.61% and 61.24%,3.04% and 9.23%

# Same assay, conditions: human, 24 h, 10 µM, compound concentration 10 uM
row,Structure (SMILES),Total Cell Count
1,O=C(O)CCC/C=C\CC1C(O)CC(O)C1/C=C/C(O)COc1cccc(Cl)c1 (centres undefined) [CLOPROSTENOL],490 and 483
2,Cc1cc(C(C#N)c2ccc(Cl)cc2)c(Cl)cc1NC(=O)c1cc(I)cc(I)c1O (centres undefined) [CLOSANTEL],483 and 183

# Same assay, conditions: human, 48 h, 1 µM, compound concentration 1 uM
Structure (SMILES),Population Apoptotic (%),Population Fragmented Nuclei (%),Population Healthy Nuclei (%),Population Hoechst High Intensity Objects (%),Population Membrane Permeable-Phenotype (%),Population Mitochondria Different-Phenotype (%),Population Mitotic Cells (%),Population Normal (%),Population Pyknosed Nuclei (%),Population Tubulin-Different-Phenotype (%)
O=C(O)CCC/C=C\CC1C(O)CC(O)C1/C=C/C(O)COc1cccc(Cl)c1 (centres undefined) [CLOPROSTENOL],20% and 28%,15% and 13%,77% and 81%,4% and 5%,1%,15% and 20%,79% and 71%,95% and 94%,6% and 5%,15% and 11%
Cc1cc(C(C#N)c2ccc(Cl)cc2)c(Cl)cc1NC(=O)c1cc(I)cc(I)c1O (centres undefined) [CLOSANTEL],9.63% and 18.42%,3.24% and 1.21%,87.05% and 68.15%,0% and 0.8%,4.96% and 1.78%,11.57% and 23.67%,90.37% and 81.58%,100% and 99.2%,–,–

# Same assay, conditions: human, 48 h, 1 µM, compound concentration 1 uM
row,Structure (SMILES),Total Cell Count
1,O=C(O)CCC/C=C\CC1C(O)CC(O)C1/C=C/C(O)COc1cccc(Cl)c1 (centres undefined) [CLOPROSTENOL],956 and 703

# Same assay, conditions: human, 48 h, 10 µM, compound concentration 10 uM
Structure (SMILES),Population Apoptotic (%),Population Fragmented Nuclei (%),Population Healthy Nuclei (%),Population Hoechst High Intensity Objects (%),Population Membrane Permeable-Phenotype (%),Population Mitochondria Different-Phenotype (%),Population Mitotic Cells (%),Population Normal (%),Population Pyknosed Nuclei (%),Population Tubulin-Different-Phenotype (%)
O=C(O)CCC/C=C\CC1C(O)CC(O)C1/C=C/C(O)COc1cccc(Cl)c1 (centres undefined) [CLOPROSTENOL],33% and 25%,16% and 18%,76% and 75%,7% and 6%,0% and 1%,32% and 25%,66% and 74%,92% and 93%,6% and 5%,18%
Cc1cc(C(C#N)c2ccc(Cl)cc2)c(Cl)cc1NC(=O)c1cc(I)cc(I)c1O (centres undefined) [CLOSANTEL],–,2.8% and 1.44%,87.9% and 66.19%,0.07% and 0%,1.34% and 0.54%,8.23% and 21.74%,96.03% and 80%,99.93% and 100%,–,–

# Same assay, conditions: human, 48 h, 10 µM, compound concentration 10 uM
row,Structure (SMILES),Total Cell Count
1,O=C(O)CCC/C=C\CC1C(O)CC(O)C1/C=C/C(O)COc1cccc(Cl)c1 (centres undefined) [CLOPROSTENOL],659 and 731
